Compounds with a hit are over-represented: about 0.83% of the library has one in this group of screens.
OXTR ag = human OXTR agonists, primary screen, fluorescence, CHO-OTR cells, Fluo-8 calcium. Fluo-8 calcium fluorescence; normalized: DMSO 0%, oxytocin 100%. Oxytocin receptor (Homo sapiens), P30559. AID 2435, 2010. activation, % at 3 µM. actives 0.32% (n = 320,000);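 active = activation above the mean of all tested compounds plus 3 SD, cutoff set per screening run, cut at about 20% in these data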;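 also: peak over basal fluorescence ratio from a 100 s FLIPR kinetic read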
Target sequence (P30559 whole entry, looked up): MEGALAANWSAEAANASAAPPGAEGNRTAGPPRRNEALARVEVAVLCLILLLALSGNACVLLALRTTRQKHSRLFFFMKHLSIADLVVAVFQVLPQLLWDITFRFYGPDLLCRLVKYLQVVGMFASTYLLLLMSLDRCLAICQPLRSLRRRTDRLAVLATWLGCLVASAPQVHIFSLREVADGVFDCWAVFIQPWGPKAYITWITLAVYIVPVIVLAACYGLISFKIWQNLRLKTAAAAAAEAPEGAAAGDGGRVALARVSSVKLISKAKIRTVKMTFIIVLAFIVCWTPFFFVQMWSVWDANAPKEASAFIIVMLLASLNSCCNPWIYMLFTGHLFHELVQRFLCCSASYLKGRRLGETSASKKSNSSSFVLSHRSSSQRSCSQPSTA
V1aR counter = agonists of human V1a receptor, primary screen, counter-screen for OXTR agonist project, fluorescence, CHO-V1R cells. Vasopressin V1a receptor (Homo sapiens), P37288. Fluo-8 calcium fluorescence, agonist mode; 0% DMSO, 100% 3 nM vasopressin. activation, % at 3 µM. actives 0.25% (n = 320,000);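 active = activation above the mean activation of all tested compounds plus 3 SD, per screening run, cut at about 20% in these data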;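 also: signal is peak over basal fluorescence ratio across a 100 second FLIPR read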
CRFBP-R2 agonist = agonists of CRF-BP/CRF-R2 complex, primary screen, cell-based, HEK293, calcium dye fluorescence, uHTS. CRF-binding protein / CRF receptor 2 complex (human). actives 0.46% (n = 350,000). calcium dye fluorescence (FLIPR); percent of saturating CRF peptide response. activation, % at 13.2 µM;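 active = activation of at least 50%, plus an integration ratio under a set limit after plate pattern correction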;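 also: plate controls were neutral control wells without compound for no effect and CRF at EC100 for full effect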
TRPML3 ag = human TRPML3 channel agonists, primary screen, cell-based, HEK293 TRPML3-YFP, Fluo-8 calcium fluorescence, 3 µM | Mucolipin-3 (Homo sapiens), Q8TDD5 | 100% = the carbachol control signal | activation, % at 3 µM | actives 0.29% (n = 220,000);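 active = activation above its plate's cutoff, the mean activation of the plate's test wells plus 3 SD, cut at about 12% in these data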;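 also: 0% = DMSO only wells and 100% = carbachol wells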
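Material: HEK293 cells stably carrying human TRPML3-YFP; compound dosing: single dose, 3 µM final nominal compound, 0.3% DMSO final; incubation: 1-h 37 °C dye load, 5-s basal, 120-s post-compound reads; technique: Fluo-8 intracellular calcium fluorescence, excitation 470-495 nm, emission 515-575 nm; read-out basis: percent activation from peak-to-basal fluorescence ratio, scaled between DMSO and carbachol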
OXTR potentiate = human OXTR potentiators, primary screen, fluorescence, CHO-OTR cells, Fluo-8 calcium; Oxytocin receptor (Homo sapiens), P30559; AID 2445, 2010; activation, % at 3 µM; Fluo-8 calcium fluorescence, potentiator mode; 0% = oxytocin EC15, 100% = EC100; actives 0.061% (n = 320,000);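 active = activation above that plate's cutoff, the mean activation of tested compounds plus 3 SD, cut at about 6.6% in these data, passing the limit was not always enough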;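 also: 100% uses oxytocin at 75 nM as the full agonist control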
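System: human OTR in CHO cells; Also added: sub-maximal oxytocin, roughly EC15; Timing: compound 6 min at room temperature before oxytocin, 100 s read; Technique: Fluo-8 intracellular calcium fluorescence, ex 470-495, em 515-575 nm; Controls: oxytocin EC15 low and EC100 high; Replication: singlicate.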
zfTRPN1 agonist = zebrafish TRPN1 channel agonists, primary screen, cell-based, HEK293, calcium fluorescence | transient receptor potential cation channel N1 (TRPN1/NompC), Danio rerio | HEK293 zebrafish TRPN1-YFP, Fluo-8 calcium fluorescence; 100% = response to 87 µM carbachol | activation, % at 3 µM | actives 0.18% (n = 220,000);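 active = activation above its plate's cutoff, the mean activation of test wells on that plate plus 3 SD, cut at about 19% in these data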;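 also: 0% = DMSO alone and 100% = 87 µM carbachol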
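Material: zebrafish TRPN1-YFP in HEK293 cells; Doses: single test compound dose, 3 µM nominal, 0.3% DMSO; Timing: dye loading 1 h at 37 °C, then 30 min room temperature; Technique: intracellular calcium fluorescence with Fluo-8; Benchmarks: high carbachol 87 µM, low DMSO alone.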
* marks the source's active call; other numbers are inactive results; . = not tested or not shown.

SMILES	OXTR ag	V1aR counter	CRFBP-R2 agonist	TRPML3 ag	OXTR potentiate	zfTRPN1 agonist
Cc1ccc(NS(=O)(=O)c2ccc(C(=O)NCC(c3ccco3)N(C)C)cc2)cc1 (configuration not stated)	27*	26*	35	.	-16	.
CN(C)CCOc1ccc(C(C)(C)c2ccccc2)cc1	2	0	0	1	0	3
Fc1ccc(C2=CC(c3ccc(Br)o3)n3ncnc3N2)cc1 (configuration not stated)	51*	34*	192*	2	-12	4
Cc1cccc(C(=O)NNC(=O)c2ccc(NS(=O)(=O)c3cccs3)cc2)c1C	0	0	0	.	1	.
COC1=C/C(=C/c2c(N)n3nc(-c4ccc(C)cc4)sc3nc2=O)C=CC1=O	.	.	195*	0	.	-1
Cc1ccc(-n2cnc3c(=O)[nH]cnc32)cc1	.	.	-2	.	.	.
O=C1c2cccc3c(N4CCCCC4)ccc(c23)C(=O)N1c1ccc(O)cc1	22*	23*	224*	12*	-17	20*
O=c1cc2oc3cc(O)c(O)cc3c(-c3ccccc3O)c-2cc1O	.	.	44	12*	.	18
CCOc1cc(N2CCOCC2)c(OCC)cc1NC(=O)COC(=O)c1ccc(Cl)nc1	0	0	-2	.	-7	.
CCCCC1=C(C(=O)OCC)C(C(=O)OCC)Oc2ccccc21 (configuration not stated)	.	.	0	.	.	.
COc1cccc2c1C(=N)c1c(O)c3c(c(O)c1C2=O)CC(O)(C(C)=O)CC3OC1CC(N)C(O)C(C)O1 (configuration not stated)	.	.	-2	.	.	.
CCOC(=O)C1=C(O)/C(=C/c2cn(CC(=O)NCC3CCCO3)c3ccccc23)SC1=Nc1ccc(C)cc1 (configuration not stated)	1	1	61*	1	-3	1
CCOC(=O)CC1C(=O)NCCN1c1nc2ccc(C)cn2c(=O)c1/C=C1\SC(=S)N(C(C)CC)C1=O (configuration not stated)	15	11	.	2	-13	20*
CCN(CC)c1ccc2c(-c3ccc(S(=O)(=O)O)cc3S(=O)(=O)[O-])c3ccc(=[N+](CC)CC)cc-3oc2c1	266*	180*	55*	.	-10	.
CCN1CCN(Cc2c(O)ccc3c2O/C(=C\C=C\c2ccccc2OC)C3=O)CC1	9	8	74*	5	-11	8
Cn1nnnc1SCC(=O)c1ccc(Br)s1	1	-1	-2	0	-3	1
O=C(COc1ccccc1)N[C@@H]1c2ccccc2CC[C@@H]1O	.	.	1	.	.	.
COc1ccc(C(=O)Nc2cc(C(C)=O)c(/C=C/N(C)C)oc2=O)cc1	3	2	155*	1	-4	2
Nc1ncnc2c1ncn2[C@@H]1O[C@H](COP(=O)(O)OP(=O)(O)OP(=O)(O)O)[C@@H](O)[C@H]1O	69*	78*	16	.	-24	.
O=C(COC(=O)CCN1C(=O)C2CC=CCC2C1=O)Nc1ccc(Cl)cc1F (configuration not stated)	2	2	1	.	-2	.
CSCC[C@H](N)C(=O)N1CCC(C(=O)N[C@H](C)C(=O)NC(C)c2ccccc2)CC1 (some centres not stated)	1	0	-1	.	-4	.
COc1ccc(Cl)cc1C(=O)Nc1nc(C)cc(C)n1	-1	0	2	.	-7	.
CCS(=O)(=O)Nc1ccc(C2=NN(C(=O)c3ccco3)C(c3ccc(C)cc3)C2)cc1 (configuration not stated)	-1	0	-8	-1	11*	-1
O=C(NCCSc1ccccn1)c1ccc(Cl)cc1	-2	-1	2	0	-11	0
COc1ccc(-c2csc(N(CCCN(C)C)C(=O)c3ccccc3C)n2)cc1	8	4	4	.	-2	.
SMILES	OXTR ag	V1aR counter	CRFBP-R2 agonist	TRPML3 ag	OXTR potentiate	zfTRPN1 agonist
Cc1nn(C)c(C(=O)NC(=S)Nc2ccccc2Br)c1Cl	-1	0	93*	.	-8	.
COc1cccc(OCc2cc(C(=O)N(C)CCOc3ccc(C)cc3)no2)c1	1	4	0	.	-12	.
CC(=O)c1cc(NC(=O)c2ccc(C)cc2)c(=O)oc1/C=C/N(C)C	11	6	123*	1	-8	3
Cc1ccc(NC(=O)/C(C#N)=N/Nc2ccc(C(=O)O)cc2)c(C)c1	-1	1	0	0	7	2
CCOc1ccccc1-c1c2cc(O)c(=O)cc-2oc2cc(O)c(O)cc12	.	.	260*	8	.	4
CCOC(=O)c1c(NC(=O)CSc2nnnn2-c2ccccc2)sc2c1CC(C)(C)NC2(C)C	0	3	0	.	-10	.
O=C(COC(=O)c1cc(S(=O)(=O)Nc2ccccc2Cl)ccc1O)Nc1nc2ccccc2s1	.	.	-2	1	.	1
Cn1c2ccccc2c(=O)c2c(=O)n(C3CCCCCC3)c(C3CCCCC3)nc21	.	.	127*	1	.	0
O=S1(=O)N=C(N(CCO)/N=C/c2ccc(Cl)cc2)c2ccccc21	0	0	-3	.	6	.
O=c1[nH]c(C(Cl)Cl)nc2sc3c(c12)CCN(Cc1ccccc1)C3	-1	0	56*	0	-4	0
COc1cc([N+](=O)[O-])ccc1-c1ccc(/C=N/NC(=O)OC(C)(C)C)o1	1	1	57*	2	-8	4
CC1=C(C)/C(=N\OS(=O)(=O)c2ccccc2)C=CC1=O	19	14	57*	16*	-21	2
COc1ccc(C)cc1N/C(N)=N/c1nc(C)cc(C)n1	2	2	2	0	0	1
CCCCCCSc1ccc([C@H]2N[C@@](Cc3ccccc3)(C(=O)OC)[C@H]3C(=O)N(C)C(=O)[C@@H]23)cc1OC	-1	-1	2	.	-5	.
O=C(CSCc1ccc(Cl)cc1)Nc1cc([N+](=O)[O-])ccc1O	17	13	43	18*	-13	25*
N=C1/C(=C/c2cccn2Cc2ccc(F)cc2)C(=O)N=C2SC=CN12	-1	-2	-6	0	-5	-1

Bioassay records deposited in PubChem BioAssay by several laboratories.
